Reference: ChEMBL document CHEMBL3856188, “Usnic Acid Derivatives with Cytotoxic and Antifungal Activities from the Lichen Usnea longissima” (J Nat Prod, 2016)
≈ marks a conversion by molar mass, not a printed value.

Columns and labels:
Trichophyton rubrum = assay: Antimicrobial activity against Trichophyton rubrum after 4 days by microdilution method; type: functional; conditions: 96 h
[1] = Cytotoxicity against human HepG2 cells assessed as cell growth inhibition after 48 hrs by MTT assay; type: functional, cell-based; conditions: HepG2, 48 h
Procedure, shortened: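 HepG2 cells seeded at 3 × 10^3 cells/well in DMEM with 10% FBS and grown 24 h, then exposed to compound for 48 h. MTT (5 mg/mL in PBS) added for 3 h, supernatant removed, formazan dissolved in DMSO with 10 min shaking, and OD read at 490 nm. Methotrexate served as positive control. Values given as IC50.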

SMILES	MIC50 (Trichophyton rubrum) [µM]	IC50 [1] [µM]
CCOC(=O)CCCN/C(C)=C1\C(=O)C=C2Oc3c(C(C)=O)c(O)c(C)c(O)c3[C@@]2(C)C1=O	> 200	
CN(Cc1cnc2nc(N)nc(N)c2n1)c1ccc(C(=O)N[C@@H](CCC(=O)O)C(=O)O)cc1 [METHOTREXATE]		15.8
COC(=O)CCCN/C(C)=C1\C(=O)C=C2Oc3c(C(C)=O)c(O)c(C)c(O)c3[C@@]2(C)C1=O	> 200	
CCO[C@@]12CC(O)=C(C(C)=O)C(=O)[C@]1(C)c1c(O)c(C(C)=O)c(O)c(C)c1O2	41 (≈ 16 µg/mL)	53.3
CCOC(=O)CCCN/C(C)=C1\C(=O)C[C@@]2(OCC)Oc3c(C(C)=O)c(O)c(C)c(O)c3[C@@]2(C)C1=O	> 200	
CCO[C@@]12CC(=O)/C(=C(/C)N)C(=O)[C@]1(C)c1c(O)c(C)c(O)c(C(C)=O)c1O2	> 200	50.2

Second part, led by results:

MIC50 (Trichophyton rubrum) [µM]	SMILES	IC50 [1] [µM]
> 200	CCO[C@@]12CC(=O)/C(=C(/C)N)C(=O)[C@]1(C)c1c(O)c(C(C)=O)c(O)c(C)c1O2	
> 200	CC(=O)C1=C(O)C=C2Oc3c(C(C)=O)c(O)c(C)c(O)c3[C@@]2(C)C1=O [(+)-USNIC ACID]	
41 (≈ 16 µg/mL)	CCO[C@@]12CC(O)=C(C(C)=O)C(=O)[C@]1(C)c1c(O)c(C)c(O)c(C(C)=O)c1O2	
